Test results reported in PMC8203602 (Clinical Pharmacology : Advances and Applications, 2021).
Marks after values point to notes of the source that are not given here.

How the values were obtained:
[1] = Plasma pharmacokinetics, single ascending dose cohorts; type: in vivo, human; conditions: for Tmax / half-life / AUC(0-inf) / AUC(0-t) / Cmax / Vd/F: human, plasma, oral; for CL/F: fasted, mean ± SD
[2] = Safety and tolerability assessments; type: in vivo, human; conditions: for Deaths / Discontinuations due to TEAEs / Number of TEAEs / Patients reporting TEAEs / Serious TEAEs: ATI-450 n=24
[3] = tested on: p-HSP27 (phosphorylated heat shock protein 27); test: Ex vivo lipopolysaccharide-stimulated whole blood PD assay, p-HSP27; type: cell-based, human; conditions: inhibitory Emax model, all SAD/MAD cohorts
Method in brief: (§1)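 Healthy adults were dosed orally, fasted. 10 mL blood was drawn: SAD pre-dose, 1, 12 and 24 h; MAD days 1 and 7 pre-dose, 4 and 12 h. Each analyte was read unstimulated, after ex vivo LPS, and after LPS plus 10 μM added test compound. Values were scaled to % day 1 pre-dose (LPS as maximum signal, spiked LPS as maximum inhibition). Plasma levels vs % inhibition were fit by inhibitory Emax (E0, Imax, IC50).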

[4] = tested on: rat streptococcal cell wall arthritis model; conditions: cited from earlier work
[5] = tested on: IL-1β; test: Ex vivo lipopolysaccharide-stimulated whole blood PD assay, IL-1β; type: cell-based, human
Method in brief: as §1

[6] = Plasma pharmacokinetics, multiple ascending dose cohorts; type: in vivo, human; conditions: for Tmax at 7 day: median (range)
[7] = tested on: IL-6; test: Ex vivo lipopolysaccharide-stimulated whole blood PD assay, IL-6; type: cell-based, human
Method in brief: as §1

[8] = tested on: IL-6; test: Human whole blood stimulated with IL-1β, IL-6 inhibition; type: cell-based; conditions: data not shown
[9] = tested on: neutrophils; test: Clinical laboratory neutrophil counts; type: in vivo, human; conditions: 50 mg BID group
[10] = tested on: TNF-α; test: Ex vivo lipopolysaccharide-stimulated whole blood PD assay, TNF-α; type: cell-based, human
Method in brief: as §1

[11] = tested on: murine model of NOMID; conditions: cited from earlier work
[12] = SAD and MAD cohorts, ATI-450 n=48
[13] = inhibitory Emax model, all SAD/MAD cohorts
[14] = maximum observed (up to), versus baseline

Cc1cnc(-c2ccnc(C(C)(C)O)n2)cc1-n1c(C)cc(OCc2ncc(F)cc2F)c(Cl)c1=O [ATI-450]
Tmax [1]: 2 to 4 h | half-life [1]: 8.5 to 11.2 h | AUC(0-inf) ([1]; 10 mg): 285 ± 78.4 ng·h/mL | AUC(0-t) ([1]; 10 mg): 276 ± 77.8 ng·h/mL | Cmax ([1]; 10 mg): 39.4 ± 10.4 ng/mL | Tmax ([1]; 10 mg): 2 h | Vd/F ([1]; 10 mg): 430 ± 124 L | half-life ([1]; 10 mg): 8.5 ± 3.2 h | AUC(0-inf) ([1]; 30 mg): 1100 ± 247 ng·h/mL | AUC(0-t) ([1]; 30 mg): 1070 ± 244 ng·h/mL | Cmax ([1]; 30 mg): 122 ± 33.4 ng/mL | Tmax ([1]; 30 mg): 4 h | Vd/F ([1]; 30 mg): 451 ± 202 L | half-life ([1]; 30 mg): 10.7 ± 3.3 h | AUC(0-inf) ([1]; 50 mg): 1460 ± 270 ng·h/mL | AUC(0-t) ([1]; 50 mg): 1430 ± 254 ng·h/mL | Cmax ([1]; 50 mg): 161 ± 20.4 ng/mL | Tmax ([1]; 50 mg): 3 h | Vd/F ([1]; 50 mg): 445 ± 94.7 L | half-life ([1]; 50 mg): 9.1 ± 2.4 h | AUC(0-inf) ([1]; 100 mg): 3650 ± 523 ng·h/mL | AUC(0-t) ([1]; 100 mg): 3490 ± 476 ng·h/mL | Cmax ([1]; 100 mg): 426 ± 111 ng/mL | Tmax ([1]; 100 mg): 2 h | Vd/F ([1]; 100 mg): 440 ± 190 L | half-life ([1]; 100 mg): 11.2 ± 5.8 h | CL/F ([1]; single dose 10 mg): 37.0 ± 8.8 L/h | CL/F ([1]; single dose 30 mg, one subject excluded): 28.4 ± 7.1^a L/h | CL/F ([1]; single dose 50 mg): 35.1 ± 6.3 L/h | CL/F ([1]; single dose 100 mg): 27.9 ± 4.3 L/h | Increase in AUC0-inf across dose range ([1]; single doses, 10 to 100 mg): ~12.8 fold | Increase in AUC0-t across dose range ([1]; single doses, 10 to 100 mg): ~12.6 fold | Increase in Cmax across dose range ([1]; single doses, 10 to 100 mg): approximately 10.8 fold | Deaths ([2]; MAD cohort): 0 | Discontinuations due to TEAEs ([2]; MAD cohort): 0 | Number of TEAEs ([2]; MAD cohort): 24 | Patients reporting TEAEs ([2]; MAD cohort): 12 (50.0) n (%) | Serious TEAEs ([2]; MAD cohort): 0 | Subjects with TEAEs considered related to study drug ([2]; SAD 10 mg cohort): 0 subjects | Subjects with TEAEs considered related to study drug ([2]; SAD 30 mg cohort (nausea, headache, dizziness)): 2 [33%] subjects | Subjects with TEAEs considered related to study drug ([2]; SAD 50 mg cohort (headache)): 1 [17%] subjects | Subjects with TEAEs considered related to study drug ([2]; SAD 100 mg cohort (dizziness)): 1 subjects | Findings in vital signs, electrocardiograms, or clinical laboratory values ([2]; SAD and MAD cohorts): No clinically significant findings | TEAE: Abdominal pain [2, 12]: 2 (4.2) n (%) | TEAE: Constipation [2, 12]: 3 (6.3) n (%) | TEAE: Dizziness [2, 12]: 6 (12.5) n (%) | TEAE: Headache [2, 12]: 10 (20.8) n (%) | TEAE: Nausea [2, 12]: 2 (4.2) n (%) | TEAE: Upper respiratory tract infection [2, 12]: 3 (6.3) n (%) | TEAE: Vomiting [2, 12]: 0 n (%) | Deaths ([2]; SAD cohort): 0 | Discontinuations due to TEAEs ([2]; SAD cohort): 0 | Number of TEAEs ([2]; SAD cohort): 15 | Patients reporting TEAEs ([2]; SAD cohort): 7 (29.2) n (%) | Serious TEAEs ([2]; SAD cohort): 0 | Imax (maximum percent inhibition) [3]: greater than 96% | Effect in arthritis model [4]: joint protective effects and preserved bone mineral density | Imax (maximum percent inhibition) [5, 13]: 74% | Inhibition of IL-1β versus baseline [5, 14]: ≤ 83.0% | CLss/F ([6]; 10 mg BID, day 7, mean ± SD): 37.4 ± 10.9 L/h | Cmin ([6]; 10 mg BID, day 7, mean ± SD): 8.1 ± 3.1 ng/mL | Rac, AUCtau (accumulation ratio for AUCtau) ([6]; 10 mg BID, day 7, mean ± SD): 1.4 ± 0.3 | Rac, Cmax (accumulation ratio for Cmax) ([6]; 10 mg BID, day 7, mean ± SD): 1.6 ± 0.6 | CLss/F ([6]; 30 mg BID, day 7, mean ± SD): 33.9 ± 5.9 L/h | Cmin ([6]; 30 mg BID, day 7, mean ± SD): 28.8 ± 10.7 ng/mL | Rac, AUCtau (accumulation ratio for AUCtau) ([6]; 30 mg BID, day 7, mean ± SD): 1.4 ± 0.3 | Rac, Cmax (accumulation ratio for Cmax) ([6]; 30 mg BID, day 7, mean ± SD): 1.2 ± 0.3 | CLss/F ([6]; 50 mg BID, day 7, mean ± SD): 37.3 ± 11.7 L/h | Cmin ([6]; 50 mg BID, day 7, mean ± SD): 58.7 ± 32.8 ng/mL | Rac, AUCtau (accumulation ratio for AUCtau) ([6]; 50 mg BID, day 7, mean ± SD): 1.3 ± 0.4 | Rac, Cmax (accumulation ratio for Cmax) ([6]; 50 mg BID, day 7, mean ± SD): 1.3 ± 0.5 | Increase in AUCtau over dose range ([6]; 10 to 50 mg BID, day 1): 5.9 fold | Increase in Cmax over dose range ([6]; 10 to 50 mg BID, day 1): 5.4 fold | Increase in AUCtau over dose range ([6]; 10 to 50 mg BID, day 7): 5.2 fold | Increase in Cmax over dose range ([6]; 10 to 50 mg BID, day 7): 4.2 fold | Day of administration by which steady state appeared to be reached ([6]; all BID dose levels, based on mean Ctrough days 2 through 6): ≤ 2 days | AUC ([6]; human, plasma, oral, 10 mg): 288 ± 81.5 ng·h/mL | AUC(0-t) ([6]; human, plasma, oral, 10 mg): 365 ± 111 ng·h/mL | Cmax at 7 day ([6]; human, plasma, oral, 10 mg): 51.8 ± 15.8 ng/mL | Vd/F ([6]; human, plasma, oral, 10 mg): 517 ± 203 L | concentration at 7 day ([6]; human, plasma, oral, 10 mg): 24 ± 6.8 ng/mL | half-life ([6]; human, plasma, oral, 10 mg, t1/2, 10 mg BID, day 7, mean ± SD): 9.6 ± 2.1 h | Tmax at 7 day ([6]; human, plasma, oral, 10 mg, 10 mg BID, day 7): 2 h | AUC ([6]; human, plasma, oral, 30 mg): 909 ± 163 ng·h/mL | AUC(0-t) ([6]; human, plasma, oral, 30 mg): 1200 ± 309 ng·h/mL | Cmax at 7 day ([6]; human, plasma, oral, 30 mg): 146 ± 33.6 ng/mL | Vd/F ([6]; human, plasma, oral, 30 mg): 483 ± 85.1 L | concentration at 7 day ([6]; human, plasma, oral, 30 mg): 75.6 ± 13.4 ng/mL | half-life ([6]; human, plasma, oral, 30 mg, t1/2, 30 mg BID, day 7, mean ± SD): 10.3 ± 3.2 h | Tmax at 7 day ([6]; human, plasma, oral, 30 mg, 30 mg BID, day 7): 2 h | AUC ([6]; human, plasma, oral, 50 mg): 1510 ± 660 ng·h/mL | AUC(0-t) ([6]; human, plasma, oral, 50 mg): 2260 ± 1070 ng·h/mL | Cmax at 7 day ([6]; human, plasma, oral, 50 mg): 219 ± 77.8 ng/mL | Vd/F ([6]; human, plasma, oral, 50 mg): 586 ± 163 L | concentration at 7 day ([6]; human, plasma, oral, 50 mg): 126 ± 55 ng/mL | half-life ([6]; human, plasma, oral, 50 mg, t1/2, 50 mg BID, day 7, mean ± SD): 11.6 ± 3.7 h | Tmax at 7 day ([6]; human, plasma, oral, 50 mg, 50 mg BID, day 7): 3 h | half-life ([6]; human, plasma, oral, Mean t1/2 across all SAD and MAD cohorts, all SAD and MAD cohorts): 9 to 12 h | half-life ([6]; human, plasma, oral, Mean terminal t1/2 across doses, 10 to 50 mg BID, day 7): 9 to 12 h | Tmax ([6]; human, plasma, oral, Median tmax across all SAD and MAD cohorts, all SAD and MAD cohorts): 2 to 4 h | inhibition at 50 mg ([7]; Homo sapiens, 168 h, read-out: IL-6 inhibition): > 50% | Imax (maximum percent inhibition) [7, 13]: greater than 96% | Potency for inhibiting IL-6 [8]: comparable to that for TNF-α and IL-8 | Neutrophil count ([9]; day 7 (baseline 3318.4 cells/μL)): 2514.4 cells/μL | Mean reduction in neutrophils ([9]; day 7 versus baseline): 24% | Imax (maximum percent inhibition) [10, 13]: greater than 96% | Inhibition of TNF-α versus baseline [10, 14]: up to 92.7% | Effect on bone marrow levels of IL-1β ([11]; NOMID mice, relative to placebo): reduction in bone marrow levels of IL-1β | Effect on disease ([11]; transgenic NOMID mice): dramatic attenuation of disease
